For one assay, the target named is T1, s15-LOX-1 (Glycine max, UniProt P08170).
T1 sequence (P08170 1-839): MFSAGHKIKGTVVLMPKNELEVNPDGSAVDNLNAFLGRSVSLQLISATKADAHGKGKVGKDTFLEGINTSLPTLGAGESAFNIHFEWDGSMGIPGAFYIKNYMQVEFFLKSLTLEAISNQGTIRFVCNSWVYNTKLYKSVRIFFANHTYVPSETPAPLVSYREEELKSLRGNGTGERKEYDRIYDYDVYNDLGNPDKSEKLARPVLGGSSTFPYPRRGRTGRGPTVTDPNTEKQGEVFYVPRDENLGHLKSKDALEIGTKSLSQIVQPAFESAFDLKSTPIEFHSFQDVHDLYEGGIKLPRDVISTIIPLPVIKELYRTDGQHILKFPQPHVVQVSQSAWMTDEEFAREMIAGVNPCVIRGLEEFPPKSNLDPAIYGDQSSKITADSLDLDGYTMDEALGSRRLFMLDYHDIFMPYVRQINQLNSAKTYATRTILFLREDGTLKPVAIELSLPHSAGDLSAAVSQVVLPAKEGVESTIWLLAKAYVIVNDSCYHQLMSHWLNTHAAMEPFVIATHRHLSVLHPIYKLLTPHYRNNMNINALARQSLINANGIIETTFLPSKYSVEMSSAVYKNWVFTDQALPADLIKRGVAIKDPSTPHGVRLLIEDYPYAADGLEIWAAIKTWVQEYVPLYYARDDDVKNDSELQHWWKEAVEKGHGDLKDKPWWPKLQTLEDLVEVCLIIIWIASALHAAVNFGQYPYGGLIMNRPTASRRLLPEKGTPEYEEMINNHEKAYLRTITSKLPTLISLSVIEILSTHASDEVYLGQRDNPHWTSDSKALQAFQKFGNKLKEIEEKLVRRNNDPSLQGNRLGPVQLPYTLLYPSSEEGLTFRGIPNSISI
The experiment in a line: Lipoxygenase UV-Vis-based IC50 assay, s15-LOX-1. Format: biochemical, soybean.

Assay [1] concerns the target T2, h15-LOX-1 (Homo sapiens, UniProt P16050).
T2 sequence (P16050 1-662): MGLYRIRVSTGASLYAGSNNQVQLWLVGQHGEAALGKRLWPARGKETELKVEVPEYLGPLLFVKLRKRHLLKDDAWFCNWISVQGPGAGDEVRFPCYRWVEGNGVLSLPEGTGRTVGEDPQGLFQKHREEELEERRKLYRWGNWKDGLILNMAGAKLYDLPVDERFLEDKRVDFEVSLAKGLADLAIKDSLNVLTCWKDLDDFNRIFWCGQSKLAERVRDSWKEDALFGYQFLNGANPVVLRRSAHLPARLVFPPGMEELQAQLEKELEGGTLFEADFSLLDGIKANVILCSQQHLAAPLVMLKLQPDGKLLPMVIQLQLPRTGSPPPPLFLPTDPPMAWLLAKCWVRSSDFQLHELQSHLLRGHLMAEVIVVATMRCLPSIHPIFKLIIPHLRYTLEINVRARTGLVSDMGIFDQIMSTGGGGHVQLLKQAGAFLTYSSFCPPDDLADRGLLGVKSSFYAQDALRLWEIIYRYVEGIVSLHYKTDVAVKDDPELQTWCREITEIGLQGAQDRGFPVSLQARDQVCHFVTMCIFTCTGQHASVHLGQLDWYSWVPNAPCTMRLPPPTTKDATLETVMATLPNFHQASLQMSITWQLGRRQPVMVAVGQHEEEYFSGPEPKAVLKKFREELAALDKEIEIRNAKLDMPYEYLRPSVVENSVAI
The experiment in a line: Incubation activity assay. Format: biochemical. Conditions: time incubation experiments.

For a further assay, the target named is T3, h5-LOX (Homo sapiens, UniProt P09917).
T3 sequence (P09917 1-674): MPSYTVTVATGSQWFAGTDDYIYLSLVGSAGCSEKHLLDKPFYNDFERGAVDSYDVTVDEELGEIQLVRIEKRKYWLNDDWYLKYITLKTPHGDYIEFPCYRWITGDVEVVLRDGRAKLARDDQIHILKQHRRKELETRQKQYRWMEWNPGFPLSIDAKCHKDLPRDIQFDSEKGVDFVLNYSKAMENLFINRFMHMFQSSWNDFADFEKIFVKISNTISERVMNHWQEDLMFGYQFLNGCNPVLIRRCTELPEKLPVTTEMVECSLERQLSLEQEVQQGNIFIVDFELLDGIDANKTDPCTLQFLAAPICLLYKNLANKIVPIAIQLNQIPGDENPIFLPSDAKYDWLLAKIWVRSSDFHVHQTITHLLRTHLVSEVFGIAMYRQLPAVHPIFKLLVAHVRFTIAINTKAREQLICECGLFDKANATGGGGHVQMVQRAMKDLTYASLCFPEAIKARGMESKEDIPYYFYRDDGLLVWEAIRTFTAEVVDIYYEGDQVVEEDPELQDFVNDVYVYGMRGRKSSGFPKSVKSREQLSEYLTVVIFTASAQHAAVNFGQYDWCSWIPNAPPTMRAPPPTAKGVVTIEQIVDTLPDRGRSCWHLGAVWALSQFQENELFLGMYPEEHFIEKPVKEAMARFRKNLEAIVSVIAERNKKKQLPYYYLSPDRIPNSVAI
In words: Oxo-lipid substrate activity, h5-LOX. Format: biochemical. The settings on record: IC50 assay conditions, 10 μM oxo-lipid, UV-Vis 234/280 nm, LC-MS.

The target of assay [2] is T2, h15-LOX-1. The experiment in a line: Oxo-lipid substrate activity, h15-LOX-1. Format: biochemical.
The next assay concerns cytosolic calcium levels. The settings on record: cited from earlier work.
For another assay, the target named is LOX isozymes. The experiment in a line: Lipoxygenase UV-Vis-based IC50 assay, summary over LOX isozymes. It counts as biochemical.
Assay [3] concerns the target T4, h12-LOX (Homo sapiens, UniProt P18054).
T4 sequence (P18054 1-663): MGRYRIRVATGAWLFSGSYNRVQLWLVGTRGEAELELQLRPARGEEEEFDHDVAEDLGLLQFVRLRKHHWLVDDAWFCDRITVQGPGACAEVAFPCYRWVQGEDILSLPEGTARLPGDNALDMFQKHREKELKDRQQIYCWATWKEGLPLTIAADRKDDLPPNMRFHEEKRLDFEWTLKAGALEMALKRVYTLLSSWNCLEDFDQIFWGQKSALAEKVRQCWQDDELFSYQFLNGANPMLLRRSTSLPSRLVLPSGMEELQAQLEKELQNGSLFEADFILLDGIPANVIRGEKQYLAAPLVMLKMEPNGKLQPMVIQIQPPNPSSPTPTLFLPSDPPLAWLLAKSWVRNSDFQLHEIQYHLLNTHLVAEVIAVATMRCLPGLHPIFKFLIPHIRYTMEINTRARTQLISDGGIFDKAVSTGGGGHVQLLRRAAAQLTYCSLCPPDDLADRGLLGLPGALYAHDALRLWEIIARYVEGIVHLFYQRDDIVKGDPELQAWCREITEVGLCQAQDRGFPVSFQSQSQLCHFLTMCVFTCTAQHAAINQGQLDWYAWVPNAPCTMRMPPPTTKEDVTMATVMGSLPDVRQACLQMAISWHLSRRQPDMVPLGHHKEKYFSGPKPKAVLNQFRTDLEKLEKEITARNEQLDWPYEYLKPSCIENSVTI
The experiment in a line: Oxo-lipid substrate activity, h12-LOX. Format: biochemical.

The target in assay [4] is T4, h12-LOX. The experiment in a line: Steady-state inhibition kinetics, h12-LOX. It counts as biochemical. The settings on record: for Ki: 0.4–10 μM AA, 25 mM HEPES pH 8.0, 0.01% Triton X-100, Dixon plot and replot. An outline of the steps: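 Enzyme added to start the reaction in a stirred cuvette containing 0.4–10 μM arachidonic acid, 25 mM HEPES (pH 8.0) and 0.01% Triton X-100. 12-HpETE formation followed at 234 nm (ε = 25,000 M−1cm−1) across substrate and inhibitor concentrations, with Dixon series at 0.6, 1, 3 and 9 μM AA. Dixon plot and slope-vs-[inhibitor] replot give Kic (dissociation from enzyme) and Kiu (from enzyme–substrate complex).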

Where [5] appears, read: IC50 assay conditions, 10 μM oxo-lipid, UV-Vis 234/280 nm.
The mark [6] stands for this setting: IC50 assay conditions, 10 μM oxo-lipid, UV-Vis 234/280 nm, LC-MS.
The mark [7] stands for this setting: incubation conditions, 10 μM, on ice 15 minutes, HPLC and LC-MS.

Entries after “also recorded” stand apart in the source; their conditions may differ. Read-outs that look alike come from different tables or passages of the source.

A word on the IC50: it is the midpoint of a concentration-inhibition curve. In turn, `CCCCC/C=C\CC(=O)/C=C/C=C\C/C=C\CCCC(=O)O` [12-oxo-ETE, 12-oxo-5,8,10,14-(Z,Z,E,Z)-eicosatetraenoic acid] yielded an IC50 at s15-LOX-1 above 100 µM. The “mode of inhibition (time dependence)” value on h15-LOX-1 [1] is reported as “irreversible inhibition”. Moreover, on h5-LOX, the substrate activity entry is reported as “no change of absorbance at 234 nm or 280 nm”. For the same compound, the substrate activity result at h15-LOX-1 [2] (setting [5]) is given as “no change of absorbance at 234 nm or 280 nm”. Moreover, in the assay on cytosolic calcium levels, the “concentration with calcium effects (as low as)” value is 10 nM and the “concentration with effects on cytosolic calcium levels” value is 10 µM.
Turning to `CCCCCC(=O)/C=C/C=C\CCCCCCCC(=O)O` [13-oxo-ODE, 13-oxo-9,11-(Z,E)-octadecadienoic acid], the 50% inhibitory concentration (IC50) against s15-LOX-1 is above 100 µM; at LOX isozymes (read-out: IC50 for all LOXs, all LOXs studied), above 100 µM.
In turn, `CCCCC/C=C\C/C=C\C/C=C\C=C\C(=O)CCCC(=O)O` [5-oxo-ETE, 5-oxo-6,8,11,14-(E,Z,Z,Z)-eicosatetraenoic acid] returned an IC50 against s15-LOX-1 above 100 µM. Moreover, the substrate activity result on h5-LOX, at h12-LOX [3] (setting [6]) and on h15-LOX-1 [2] (setting [5]) was “no change of absorbance at 234 nm or 280 nm” each time.
For orientation: Ki means a dissociation constant, usually derived from enzyme kinetics or from competition with a known ligand. In the case of `CCCCCC(=O)/C=C/C=C\C/C=C\C/C=C\CCCC(=O)O` [15-oxo-ETE, 15-oxo-5,8,11,13-(Z,Z,Z,E)-eicosatetraenoic acid], the half-maximal inhibitory concentration (IC50) at LOX isozymes (read-out: IC50 against the other LOX isozymes, LOX isozymes other than h12-LOX) is above 25 µM. The Ki at h12-LOX [4] (Kic) was 0.087 ± 0.008 µM; on h12-LOX [4] (Kiu) it was 2.1 ± 0.8 µM. The “mode of inhibition (steady state)” value at h12-LOX [4] (steady state inhibition kinetics) is reported as “mixed inhibitor; also recorded: mixed inhibition”. In addition, the substrate activity result on h5-LOX is reported as “multiple oxidation products were formed”; on h12-LOX [3] (setting [6]), “not a substrate”; on h12-LOX [3] (setting [7]) it was “not a substrate”; at h15-LOX-1 [2] (setting [7]), “not a substrate”.

Values taken from PMC4112157 (Bioorganic & medicinal chemistry, 2014).
